Assay results published in ChEMBL document CHEMBL4715736, “Identification of anticancer agents based on the thieno[2,3-b]pyridine and 1H-pyrazole molecular scaffolds” (2016).

Test system: SR
Assay: Growth inhibition of human SR cells assessed as cell growth at 0.01 uM incubated for 48 hrs by sulforhodamine B assay relative to control
Format: functional
Details: read-out: Activity

Compound	growth at 0.01 µM [%]
Cc1ccc(NC(=O)c2sc3nc4c(cc3c2N)C(=O)CCC4)cc1C	106

Test system: HOP-92
Assay: Growth inhibition of human HOP-92 cells assessed as cell growth at 0.01 uM incubated for 48 hrs by sulforhodamine B assay relative to control
Format: functional
Details: read-out: Activity

Compound	growth at 0.01 µM [%]
Cc1ccc(NC(=O)c2sc3nc4c(cc3c2N)C(=O)CCC4)cc1C	87

Test system: HCT-116
Assay: Growth inhibition of human HCT-116 cells assessed as cell growth at 0.01 uM incubated for 48 hrs by sulforhodamine B assay relative to control
Format: functional
Details: read-out: Activity

Compound	growth at 0.01 µM [%]
Cc1ccc(NC(=O)c2sc3nc4c(cc3c2N)C(=O)CCC4)cc1C	99

Test system: A498
Assay: Growth inhibition of human A498 cells assessed as cell growth at 0.01 uM incubated for 48 hrs by sulforhodamine B assay relative to control
Format: functional
Details: read-out: Activity
How it was run: (§1)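 NCI Developmental Therapeutics Program NCI60 panel. Compounds that were active in the 10 µM one-dose screen went on to dose–response testing. Growth at each concentration is expressed relative to untreated control (100%). GI50 (concentration giving 50% of maximal inhibition of proliferation) and TGI (concentration giving total growth inhibition) were derived from the curves.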

Compound	growth at 0.01 µM [%]
Cc1ccc(NC(=O)c2sc3nc4c(cc3c2N)C(=O)CCC4)cc1C	89

Test system: SR
Assay: Growth inhibition of human SR cells assessed as cell growth at 0.1 uM incubated for 48 hrs by sulforhodamine B assay relative to control
Format: functional
Details: read-out: Activity

Compound	growth at 0.1 µM [%]
Cc1ccc(NC(=O)c2sc3nc4c(cc3c2N)C(=O)CCC4)cc1C	108

Test system: OVCAR-5
Assay: Growth inhibition of human OVCAR-5 cells assessed as cell growth at 0.1 uM incubated for 48 hrs by sulforhodamine B assay relative to control
Format: functional
Details: read-out: Activity

Compound	growth at 0.1 µM [%]
Cc1ccc(NC(=O)c2sc3nc4c(cc3c2N)C(=O)CCC4)cc1C	87

Test system: TK-10
Assay: Growth inhibition of human TK-10 cells assessed as cell growth at 0.1 uM incubated for 48 hrs by sulforhodamine B assay relative to control
Format: functional
Details: read-out: Activity

Compound	growth at 0.1 µM [%]
Cc1ccc(NC(=O)c2sc3nc4c(cc3c2N)C(=O)CCC4)cc1C	85

Test system: UO-31
Assay: Growth inhibition of human UO-31 cells assessed as cell growth at 0.1 uM incubated for 48 hrs by sulforhodamine B assay relative to control
Format: functional
Details: read-out: Activity

Compound	growth at 0.1 µM [%]
Cc1ccc(NC(=O)c2sc3nc4c(cc3c2N)C(=O)CCC4)cc1C	81

Test system: A549
Assay: Growth inhibition of human A549/ATCC cells assessed as cell growth at 1 uM incubated for 48 hrs by sulforhodamine B assay relative to control
Format: functional
Details: read-out: Activity
How it was run: as §1

Compound	growth at 1 µM [%]
Cc1ccc(NC(=O)c2sc3nc4c(cc3c2N)C(=O)CCC4)cc1C	40

Test system: NCI-H322M
Assay: Growth inhibition of human NCI-H322M cells assessed as cell growth at 1 uM incubated for 48 hrs by sulforhodamine B assay relative to control
Format: functional
Details: read-out: Activity

Compound	growth at 1 µM [%]
Cc1ccc(NC(=O)c2sc3nc4c(cc3c2N)C(=O)CCC4)cc1C	49

Test system: NCI-H460
Assay: Growth inhibition of human NCI-H460 cells assessed as cell growth at 1 uM incubated for 48 hrs by sulforhodamine B assay relative to control
Format: functional
Details: read-out: Activity

Compound	growth at 1 µM [%]
Cc1ccc(NC(=O)c2sc3nc4c(cc3c2N)C(=O)CCC4)cc1C	11

Test system: 786-0
Assay: Growth inhibition of human 786-0 cells assessed as cell growth at 1 uM incubated for 48 hrs by sulforhodamine B assay relative to control
Format: functional
Details: read-out: Activity
How it was run: as §1

Compound	growth at 1 µM [%]
Cc1ccc(NC(=O)c2sc3nc4c(cc3c2N)C(=O)CCC4)cc1C	40

Test system: CAKI-1
Assay: Growth inhibition of human CAKI-1 cells assessed as cell growth at 1 uM incubated for 48 hrs by sulforhodamine B assay relative to control
Format: functional
Details: read-out: Activity
How it was run: as §1

Compound	growth at 1 µM [%]
Cc1ccc(NC(=O)c2sc3nc4c(cc3c2N)C(=O)CCC4)cc1C	41

Test system: CCRF-CEM
Assay: Growth inhibition of human CCRF-CEM cells assessed as cell growth at 100 uM incubated for 48 hrs by sulforhodamine B assay relative to control
Format: functional
Details: read-out: Activity
How it was run: as §1

Compound	growth at 100 µM [%]
Cc1ccc(NC(=O)c2sc3nc4c(cc3c2N)C(=O)CCC4)cc1C	10

Test system: NCI-H322M
Assay: Growth inhibition of human NCI-H322M cells assessed as cell growth at 100 uM incubated for 48 hrs by sulforhodamine B assay relative to control
Format: functional
Details: read-out: Activity

Compound	growth at 100 µM [%]
Cc1ccc(NC(=O)c2sc3nc4c(cc3c2N)C(=O)CCC4)cc1C	37

Test system: NCI-H522
Assay: Growth inhibition of human NCI-H522 cells assessed as cell growth at 100 uM incubated for 48 hrs by sulforhodamine B assay relative to control
Format: functional
Details: read-out: Activity

Compound	growth at 100 µM [%]
Cc1ccc(NC(=O)c2sc3nc4c(cc3c2N)C(=O)CCC4)cc1C	-13

Test system: HT-29
Assay: Growth inhibition of human HT-29 cells assessed as cell growth at 100 uM incubated for 48 hrs by sulforhodamine B assay relative to control
Format: functional
Details: read-out: Activity

Compound	growth at 100 µM [%]
Cc1ccc(NC(=O)c2sc3nc4c(cc3c2N)C(=O)CCC4)cc1C	-23

Test system: SNB-75
Assay: Growth inhibition of human SNB-75 cells assessed as cell growth at 100 uM incubated for 48 hrs by sulforhodamine B assay relative to control
Format: functional
Details: read-out: Activity

Compound	growth at 100 µM [%]
Cc1ccc(NC(=O)c2sc3nc4c(cc3c2N)C(=O)CCC4)cc1C	10

Test system: UACC-257
Assay: Growth inhibition of human UACC-257 cells assessed as cell growth at 100 uM incubated for 48 hrs by sulforhodamine B assay relative to control
Format: functional
Details: read-out: Activity

Compound	growth at 100 µM [%]
Cc1ccc(NC(=O)c2sc3nc4c(cc3c2N)C(=O)CCC4)cc1C	35

Test system: BT-549
Assay: Growth inhibition of human BT-549 cells assessed as cell growth at 100 uM incubated for 48 hrs by sulforhodamine B assay relative to control
Format: functional
Details: read-out: Activity

Compound	growth at 100 µM [%]
Cc1ccc(NC(=O)c2sc3nc4c(cc3c2N)C(=O)CCC4)cc1C	42

Test system: MDA-MB-468
Assay: Growth inhibition of human MDA-MB-468 cells assessed as cell growth at 100 uM incubated for 48 hrs by sulforhodamine B assay relative to control
Format: functional
Details: read-out: Activity

Compound	growth at 100 µM [%]
Cc1ccc(NC(=O)c2sc3nc4c(cc3c2N)C(=O)CCC4)cc1C	-1

Test system: HOP-62
Assay: Growth inhibition of human HOP-62 cells incubated for 48 hrs by sulforhodamine B assay
Format: functional
Details: not given
How it was run: (§2)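 NCI60 panel at the NCI Developmental Therapeutics Program. Only compounds active in the 10 µM screen went to dose-response testing. GI50, the concentration giving 50% of maximal inhibition of proliferation, and TGI, the concentration giving total growth inhibition, were derived from the dose-response curves.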

Compound	GI50 [µM]	LC50 [µM]	TGI [µM]
Cc1ccc(NC(=O)c2sc3nc4c(cc3c2N)C(=O)CCC4)cc1C	0.605	> 100	> 100

Test system: NCI-H322M
Assay: Growth inhibition of human NCI-H322M cells incubated for 48 hrs by sulforhodamine B assay
Format: functional
Details: not given
How it was run: as §2

Compound	GI50 [µM]	TGI [µM]
Cc1ccc(NC(=O)c2sc3nc4c(cc3c2N)C(=O)CCC4)cc1C	0.975	> 100

Same assay, conditions: read-out: LC50 (the source's name)

Compound	CC50 [µM]
Cc1ccc(NC(=O)c2sc3nc4c(cc3c2N)C(=O)CCC4)cc1C	> 100

Test system: KM12
Assay: Growth inhibition of human KM12 cells incubated for 48 hrs by sulforhodamine B assay
Format: functional
Details: not given
How it was run: as §2

Compound	GI50 [µM]	LC50 [µM]	TGI [µM]
Cc1ccc(NC(=O)c2sc3nc4c(cc3c2N)C(=O)CCC4)cc1C	0.479	> 100	> 100

Test system: SF-295
Assay: Growth inhibition of human SF-295 cells incubated for 48 hrs by sulforhodamine B assay
Format: functional
Details: not given
How it was run: (§3)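 NCI DTP 60-line human tumour panel. Dose-response curves were run only for ligands active in the initial 10 µM screen. GI50 (concentration giving 50% of maximal inhibition of proliferation) and TGI (concentration giving total growth inhibition) were derived from these curves.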

Compound	GI50 [µM]	LC50 (concentration killing 50% of cells) [µM]	TGI [µM]
Cc1ccc(NC(=O)c2sc3nc4c(cc3c2N)C(=O)CCC4)cc1C	0.328	> 100	> 100

Test system: LOX IMVI
Assay: Growth inhibition of human LOX IMVI cells incubated for 48 hrs by sulforhodamine B assay
Format: functional
Details: not given
How it was run: as §2

Compound	GI50 [µM]	LC50 [µM]	TGI [µM]
Cc1ccc(NC(=O)c2sc3nc4c(cc3c2N)C(=O)CCC4)cc1C	0.716	> 100	> 100

Test system: UACC-257
Assay: Growth inhibition of human UACC-257 cells incubated for 48 hrs by sulforhodamine B assay
Format: functional
Details: not given
How it was run: as §3

Compound	LC50 (concentration killing 50% of cells) [µM]	TGI [µM]
Cc1ccc(NC(=O)c2sc3nc4c(cc3c2N)C(=O)CCC4)cc1C	> 100	> 100

Test system: SN12C
Assay: Growth inhibition of human SN12C cells incubated for 48 hrs by sulforhodamine B assay
Format: functional
Details: not given
How it was run: as §3

Compound	GI50 [µM]	TGI [µM]
Cc1ccc(NC(=O)c2sc3nc4c(cc3c2N)C(=O)CCC4)cc1C	0.675	> 100

Same assay, conditions: read-out: LC50 (the source's name)

Compound	CC50 [µM]
Cc1ccc(NC(=O)c2sc3nc4c(cc3c2N)C(=O)CCC4)cc1C	> 100

Test system: MDA-MB-231
Assay: Growth inhibition of human MDA-MB-231 cells incubated for 48 hrs by sulforhodamine B assay
Format: functional
Details: not given
How it was run: as §2

Compound	GI50 [µM]	TGI [µM]
Cc1ccc(NC(=O)c2sc3nc4c(cc3c2N)C(=O)CCC4)cc1C	1.51	> 100

Same assay, conditions: read-out: LC50 (the source's name)

Compound	CC50 [µM]
Cc1ccc(NC(=O)c2sc3nc4c(cc3c2N)C(=O)CCC4)cc1C	> 100

Test system: Hs-578T
Assay: Growth inhibition of human Hs-578T cells incubated for 48 hrs by sulforhodamine B assay
Format: functional
Details: not given
How it was run: as §2

Compound	GI50 [µM]	TGI [µM]
Cc1ccc(NC(=O)c2sc3nc4c(cc3c2N)C(=O)CCC4)cc1C	0.356	> 100

Same assay, conditions: read-out: LC50 (the source's name)

Compound	CC50 [µM]
Cc1ccc(NC(=O)c2sc3nc4c(cc3c2N)C(=O)CCC4)cc1C	> 100
